Source: PubChem BioAssay
Rows were chosen to be rich in hits. Some 1.3% of all compounds tested hit in one or more screens of this group.
NR2E3 ag-1: agonists of human nuclear receptor NR2E3 | 320,000 compounds, 0.12% hits | inhibition of corepressor binding, % at 4.78 µM | GST-NR2E3/biotin-RetCOR TR-FRET, 1536-well | Q9Y5X4;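 active = percent inhibition above the cutoff of mean plus 3 SD of all tested compounds, set per screening campaign, cut at about 20% in these data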;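 note: 0% = DMSO wells and 100% = biotin wells as full block of FRET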
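Material: NR2E3–RetCOR corepressor complex / Incubation: Compound–protein incubation for 5 h at 4 °C / Dosing: compound at 4.8 µM, single dose / Detection: time-resolved FRET / Benchmarks: high control biotin, low control 0.6% DMSO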
EP2 mod: modulates human prostaglandin E2 receptor EP2 signaling | P43116 | EP2-expressing cells, cAMP HTRF FRET, PGE2 co-stimulation | induction, % at 25 µM | 260,000 compounds, 0.83% hits;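 active = compounds whose cAMP rise, as percent of the full-agonist control response, exceeds 60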;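 note: rat C6 glioma line stably carrying human EP2 under a CMV promoter; the protocol text gives 20 µM as final concentration; 100% = response of wells given 1 µM PGE2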
GASC-1 inh: human JMJD2C demethylase inhibition; Q9H3R0; 330,000 compounds, 0.069% hits; inhibition, % at 2.35 µM; GST-JMJD2C(1-420) H3K9me3 demethylation, DELFIA europium;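 active = more than half of a compound's replicate wells show inhibition beyond 50%, single wells judged on their own value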;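 note: signal counts dimethyl H3K9 product captured on neutravidin plate; 0% = median of DMSO wells and 100% = 0.3 times that DMSO median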
EP2 antag: inhibitors of human EP2 prostaglandin E2 receptor; P43116; C6 glioma cells expressing human EP2, cAMP TR-FRET; cells stimulated with saturating PGE2; inhibition, % at 25 µM; 260,000 compounds, 0.52% hits;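 active = percent inhibition above 40 after rounding to a whole number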;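 note: rat C6 glioma host cells with rolipram phosphodiesterase inhibitor present; the protocol text gives 20 µM as final concentration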
NR2E3 ag-2: activates human NR2E3 receptor | CHO-S Gal4-NCOR/VP16-NR2E3 two-hybrid, luciferase | inhibition of corepressor binding, % at 3.98 µM | Q9Y5X4 | 360,000 compounds, 0.35% hits;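 active = inhibition above the mean of all tested compounds plus 3 SD, cut at about 70% in these data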;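 note: 0% = DMSO with NR2E3 transfected cells and 100% = cells lacking NR2E3 construct; higher means lower luciferase signal from less NR2E3 corepressor binding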
Furin inhibitor: blocks human furin protease activity | P09958 | purified furin, fluorogenic substrate cleavage | inhibition, % at 20 µM or 30 µM | 220,000 compounds, 0.061% hits; in the data active = inhibition above about 25%
Target sequence (P09958 108-714 limits assumed): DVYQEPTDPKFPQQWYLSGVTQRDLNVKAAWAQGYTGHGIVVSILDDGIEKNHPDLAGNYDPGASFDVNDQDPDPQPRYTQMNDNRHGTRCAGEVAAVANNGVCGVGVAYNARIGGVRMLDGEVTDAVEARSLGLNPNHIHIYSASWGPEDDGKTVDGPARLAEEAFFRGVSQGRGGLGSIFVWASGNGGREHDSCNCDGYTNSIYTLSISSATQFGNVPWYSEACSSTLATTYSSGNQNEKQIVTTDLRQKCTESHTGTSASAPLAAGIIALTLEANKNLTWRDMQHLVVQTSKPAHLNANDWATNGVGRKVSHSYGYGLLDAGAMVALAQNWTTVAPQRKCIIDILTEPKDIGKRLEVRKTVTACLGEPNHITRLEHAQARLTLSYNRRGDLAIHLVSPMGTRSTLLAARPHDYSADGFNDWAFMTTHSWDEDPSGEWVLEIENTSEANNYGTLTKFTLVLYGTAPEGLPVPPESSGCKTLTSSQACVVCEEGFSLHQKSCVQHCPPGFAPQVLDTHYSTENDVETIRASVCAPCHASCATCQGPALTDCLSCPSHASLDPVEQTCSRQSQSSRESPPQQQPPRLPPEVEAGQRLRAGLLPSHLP
* = called active by the depositor; i = inactive; x = no result given; ! = not active in a repeat.

SMILES	NR2E3 ag-1	EP2 mod	GASC-1 inh	EP2 antag	NR2E3 ag-2	Furin inhibitor
COc1ccc(CC(=O)N2CCc3c(nc(N4CCCC4)[nH]c3=O)C2)cc1OC	x	6	x	x	x	x
COc1cccc2c1C(=N)c1c(O)c3c(c(O)c1C2=O)C[C@](O)(C(C)=O)C[C@@H]3O[C@@H]1C[C@H](N)[C@@H](O)[C@H](C)O1	x	-116	x	128*	x	x
OC[C@H]1O[C@@H](n2cnc3c(Nc4ccccc4)ncnc32)C(O)[C@H]1O (stereo partly specified)	x	0	x	13	x	x
CC(C)(C)C1=NN(CC(=O)N2CCC(C(N)=O)CC2)C(=O)c2cc3ccccc3n2C1	x	-14	x	x	x	x
CCSc1nc2ccccc2c(=O)n1Cc1ccc(F)cc1	1	65*	4	7	-5	-16
Cc1cc(-c2ccc(N=Nc3c(S(=O)(=O)O)cc4cc(S(=O)(=O)O)cc(N)c4c3O)c(C)c2)ccc1N=Nc1c(S(=O)(=O)O)cc2cc(S(=O)(=O)O)cc(N)c2c1O	-183	x	x	x	x	x
O=C1ON=C(c2ccc(Cl)cc2)/C1=C/c1ccc(O)cc1	-2	-65	1	53*	x	-19
Cc1nnc(Sc2cc(NCCO)c([N+](=O)[O-])c3nonc23)s1	x	-69	-44	50*	-20	-12
CC1CCCCN1CC(=O)N1CCN(c2ccccc2)CC1 (stereo unspecified)	x	-30	x	13	x	x
COCCn1c(N2CCCC(C)C2)nc2c1c(=O)n(C)c(=O)n2C (stereo unspecified)	x	20	x	6	x	x
COC(=O)[C@H]1CN(C(=O)c2c(C)noc2C)C[C@@H]1c1ccc(F)cc1	x	-37	x	x	x	x
Cc1ccc(C(=O)n2c3ccccc3c3ccccc32)cc1	3	64*	6	14	-50	-19
CN(Cc1cccc2ccccc12)C(=O)c1cc(COc2c(F)cccc2F)on1	-3	-7	-6	2	-40	-24
CCN(CC)c1nc2c(c(=O)[nH]c(=O)n2C)n1C	x	25	x	9	x	x
CCOC(=O)C1=C(C)NC(=O)N[C@@H]1c1coc2cc(C)cc(C)c2c1=O	x	8	x	53*	x	x
Clc1cccc(-c2nn3c(Cn4cnc5ccccc54)nnc3s2)c1	2	-21	-2	5	10	34*
O=C(c1cc2sccc2n1Cc1ccccc1)N1CCN(c2nc3ccccc3s2)CC1	3	30	i	11	80*	-13
Cc1ccc(NC(=O)CSc2nc3sc4c(c3c(=O)[nH]2)CCCC4)c(C)c1	x	-28	x	5	x	x
COc1ccc(-n2c(SCc3ccccc3)nnc2-c2cccnc2)cc1	x	5	x	14	x	x
Cc1nc(-n2nnc3ccccc32)c2c3c(sc2n1)CCCC3	2	61*	5	0	-13	-10
Cc1cccc(-n2ncc3c(N(CCO)CCO)ncnc32)c1	3	-2	-8	11	-116	-21
c1ccc(-n2c3ccccc3c3ccccc32)cc1	1	64*	-5	13	19	-22
O=S(=O)(Nc1cc(Sc2ncn[nH]2)c(O)c2ccccc12)c1ccccc1	x	-62	x	35	103*	-30
O=Cc1cccc(OC(=O)c2ccc(Cl)cc2Cl)c1	6	64*	5	7	x	-16
O=C1C=CC(=O)C(C2=C3C(=O)N(CCc4ccccc4)CC(=O)N3CCC2)=C1	4	-53	5	90*	x	-18
SMILES	NR2E3 ag-1	EP2 mod	GASC-1 inh	EP2 antag	NR2E3 ag-2	Furin inhibitor
NC(=O)c1cccc(-c2cc(Nc3ccc(OC(F)(F)F)cc3)ncn2)c1	4	-23	5	59*	20	-12
Cc1ccc(-c2cc3ccccc3nc2N2CCCC2)cc1	0	62*	-4	11	-77	-26
Nc1nc(-c2cccc([N+](=O)[O-])c2)cc(-c2cc(-c3cccc([N+](=O)[O-])c3)nc(N)n2)n1	x	8	x	44*	x	x
c1csc(-c2nn3c(Cn4cnc5ccccc54)nnc3s2)c1	1	6	7	17	8	-11
CCOc1ccccc1CNc1n[nH]c2nc(C)cc(C)c12	x	-44	x	13	x	x
CCOc1cccc(C2C(C(=O)c3ccco3)=C(O)C(=O)N2CCCN(C)C)c1 (stereo unspecified)	x	-40	x	5	x	x
Cc1ccc(NC(=O)C(C)Sc2ncc(C#N)c(N)n2)c(C)c1 (stereo unspecified)	x	-45	x	17	x	x
Cc1ccc(N2CC(C(=O)NC3CCCC3)CC2=O)cc1 (stereo unspecified)	x	-30	x	50*	x	x
Cc1ccc2[nH]c(=O)c(CN(Cc3ccc4c(c3)OCO4)Cc3nnnn3C3CCCC3)cc2c1	1	29	8	x	-43	-8
O=C1c2ccc([N+](=O)[O-])cc2C(=O)N1Cc1cccnc1	3	x	52*	x	-10	x
O=[N+]([O-])c1ccccc1Oc1cnc2ccccc2n1	-2	-41	5	10	0	-21
Cc1cccc2cc(CN(C(=O)c3ccccc3)C3CCCC3)c3nnnn3c12	x	44	x	17	x	x
CCc1ccc(NC(=O)CSc2nnc(-c3ccncc3)n2Cc2ccco2)cc1	x	-16	x	9	x	x
Cc1cc(=S)c2cc(Br)ccc2[nH]1	x	66*	x	21	x	x
C[N+]1(CCCC[N+]2(C)CCCCCCC2)CCCCCCC1	x	20	x	46*	x	x
COc1ccc(C2CCN(C(=O)c3ccc4c(c3)OCO4)CC2)cc1	x	-48	x	3	x	x
CCn1c2cc(C)sc2c2cnn(CC(=O)N3CCCCC3C)c(=O)c21 (stereo unspecified)	x	-45	x	x	x	x
N#C/C(=C\c1ccc(N2CCOCC2)o1)c1nc2ccccc2[nH]1	-8	-34	2	42*	-37	-24
O=C(c1ccc([N+](=O)[O-])o1)N1CCN(Cc2ccccc2)CC1	5	x	-4	x	42	x
C/C(CCc1oc2ccc(Br)cc2c1-c1ccc(C)o1)=N/O	1	63*	2	13	-14	-24
N#C/C(C(=O)NCCc1ccccc1)=C1/N=C(NC(=O)c2cccs2)c2ccccc21	-4	63*	6	13	-18	-5
CCOC(=O)c1c(/N=C/C2=C(O)CCCC2=O)sc(C)c1C	-2	4	2	5	8	28*
CCOC(=O)C1=C(N)OC2=C(C(=O)CC(C)(C)C2)C1c1ccc(C)cc1 (stereo unspecified)	x	79*	x	15	x	x
COc1ccccc1C(=O)Nc1ccc(N2CCN(C(=O)C(C)C)CC2)cc1	x	-45	x	13	x	x
O=C(O)c1cc(O)c2c(c1)[C@@H]([C@H]1c3cc(C(=O)O)cc(O)c3C(=O)c3c(O[C@@H]4O[C@H](CO)[C@@H](O)[C@H](O)[C@H]4O)cccc31)c1cccc(O[C@@H]3O[C@H](CO)[C@@H](O)[C@H](O)[C@H]3O)c1C2=O	x	x	91*	x	x	x
C=C(C)Cn1c(SCc2ccc(Cl)cc2)nc2c1c(=O)[nH]c(=O)n2C	x	71*	x	12	x	x
CCCN1C(=O)/C(=C/c2ccncc2)SC1=S	-2	-41	-4	16	11	-1
O=[N+]([O-])c1ccc(Cl)c(CNc2ncnc3c2ncn3[C@@H]2CCCCO2)c1	x	13	x	43*	x	x
